High-throughput results deposited in PubChem by several laboratories.
NSD2 inh – inhibitors of human histone methyltransferase NSD2; O96028; inhibition, % at 12.5 µM; 310,000 tested, 0.54% active; NSD2 peptide methylation, AlphaScreen, 120 min; AID 743445; in the data active = inhibition above about 50%
MBD2 inh – blocks human MBD2 binding to methylated DNA; TR-FRET, MBD2 binding to methylated oligonucleotide; AID 686964; 370,000 tested, 0.31% active; Q9UBB5; inhibition, % at 4.4 µM; in the data active = inhibition above about 13%
Casp6 inh – inhibitors of human caspase-6; P55212; purified caspase-6, Z-VEID-R110 cleavage fluorescence; inhibition, % at 12.5 µM; 350,000 tested, 0.53% active;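 active = mean inhibition across replicates at least about 35%, with every replicate also reaching that limit, limit read from the data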
Target sequence (P55212 24-179 limits assumed): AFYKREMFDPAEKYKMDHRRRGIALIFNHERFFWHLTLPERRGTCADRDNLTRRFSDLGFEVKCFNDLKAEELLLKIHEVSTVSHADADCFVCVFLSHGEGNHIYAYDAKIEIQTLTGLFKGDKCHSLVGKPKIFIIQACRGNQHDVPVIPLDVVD
Target sequence (P55212 194-293 limits assumed): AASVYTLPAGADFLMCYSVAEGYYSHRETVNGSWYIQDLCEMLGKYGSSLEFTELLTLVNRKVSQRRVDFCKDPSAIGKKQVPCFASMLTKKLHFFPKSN
UHRF1 MBD2 ctr – blocks human UHRF1 binding to methylated DNA; Q96T88; UHRF1 binding to methylated oligo, TR-FRET; inhibition, % at 4.4 µM; 370,000 tested, 0.75% active; in the data active = inhibition above about 21%;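 note: UHRF1 SRA domain binding a hemimethylated CpG hairpin DNA probe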
LEDGF integ inh – blocks HIV-1 LEDGF/p75-dependent DNA integration; inhibition, % at 3.7 µM; AID 743269; TR-FRET IN-LEDGF/p75 DNA integration, Eu/Cy5; 370,000 tested, 0.64% active;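 active = inhibition above the screen-wide mean plus 3 SD, cut at about 13% in these data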;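 note: signal is the Cy5 over europium emission ratio at 671 and 618 nm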
TDP2 absorb – TDP2 (human) inhibition, absorbance primary screen | O95551 | recombinant TDP2, T5PNP hydrolysis, p-nitrophenol absorbance 415 nm | inhibition, % at 12.8 µM | 370,000 tested, 0.34% active | AID 720702;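 active = inhibition above the mean of all tested compounds plus 3 SD, set per campaign, cut at about 25% in these data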
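Read-out basis: percent inhibition. System: recombinant human TDP2. Buffer or medium: Mg2+-containing Tris-HCl buffer, pH 7.5. Repeats: single replicate. Timing: reaction 2 h, 37 °C. Benchmarks: high control without enzyme, low control DMSO plus TDP2. Probe or stimulus: 5 mM T5PNP. Doses: 12.8 µM only. Measured by: epi absorbance of p-nitrophenol freed from T5PNP by hydrolysis.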
Of the large screens only hits and unclear results are named; the others gave an inactive call. Sampled rows, rich in hits. Any-hit rate of the full collection: about 1.8%.

Clc1cccc(-c2nc3nc4ccccc4nc3n2Cc2ccccc2)c1	UHRF1 MBD2 ctr 29
CCc1ccc(Nc2n[n+](-c3ccccc3)c(-c3ccc(C(=O)O)cc3)s2)cc1	none (no result: NSD2 inh)
N#Cc1c(SCC(=O)Nc2ccccc2C(F)(F)F)sc2c(O)cc(=O)[nH]c12	Casp6 inh 42.7, UHRF1 MBD2 ctr 31.2
O=C(NC1CCN(Cc2ccccc2)CC1)c1cccc(OC(F)F)c1	none
C[C@H](CO)N1C[C@H](C)[C@@H](CN(C)S(=O)(=O)c2ccc(Cl)cc2)OCCCC[C@H](C)Oc2ccc(NC(=O)c3ccncc3)cc2C1=O	none (no result: NSD2 inh, MBD2 inh, UHRF1 MBD2 ctr, LEDGF integ inh, TDP2 absorb)
COc1c2ccoc2cc2oc(C)cc(=O)c12	none (no result: NSD2 inh)
COc1cc(N)c(Cl)cc1C(=O)NC1CCN(Cc2ccccc2)CC1	Casp6 inh 49 (no result: NSD2 inh)
COc1ccc(CNC(=O)N[C@@H](CC(C)C)C(=O)O)cc1OC	UHRF1 MBD2 ctr 25.7
CCC(=O)N(C)C[C@@H]1Oc2cc(-c3ccccc3C)ccc2S(=O)(=O)N([C@H](C)CO)C[C@H]1C	none (no result: NSD2 inh, MBD2 inh, UHRF1 MBD2 ctr, LEDGF integ inh, TDP2 absorb)
Nc1ccccc1Sc1ccc(C(=O)c2ccccc2C(=O)O)cc1[N+](=O)[O-]	Casp6 inh 46
COCCN(C(=O)COC(=O)/C=C/c1ccco1)c1c(N)n(Cc2ccccc2)c(=O)[nH]c1=O	Casp6 inh 43
CC(C)NC(=O)Nc1ccc2c(c1)CC(=O)N([C@@H](C)CO)C[C@H](C)[C@@H](CN(C)CC1CC1)O2	none (no result: NSD2 inh, MBD2 inh, UHRF1 MBD2 ctr, LEDGF integ inh, TDP2 absorb)
O=C(Nc1nc2ccccc2s1)c1cccs1	none (no result: MBD2 inh, Casp6 inh, UHRF1 MBD2 ctr, LEDGF integ inh, TDP2 absorb)
COC(=O)C(C)Sc1ncnc2c1c(-c1ccccc1)cn2-c1ccc(OC)cc1 (centres undefined)	none (no result: Casp6 inh)
CCCC(=O)Nc1ccc2c(c1)C(=O)N(C)[C@@H]1CC[C@H](CC(=O)NCCCN(C)C)O[C@@H]1CO2	none (no result: NSD2 inh, MBD2 inh, UHRF1 MBD2 ctr, LEDGF integ inh, TDP2 absorb)
N[C@@H](Cc1cc(I)c(O)c(I)c1)C(=O)O	Casp6 inh 44.0 (no result: NSD2 inh)
O=C(NCc1ccco1)c1ccc(Br)c(S(=O)(=O)N2CCCCC2)c1	Casp6 inh 71.8
COCCNC(=O)/C(C#N)=C/c1ccc(-c2ccc(S(=O)(=O)N3CCOCC3)cc2)o1	UHRF1 MBD2 ctr 69
CCOc1ccc(-n2nnc3c(=O)n(C/C=C/c4ccccc4)cnc32)cc1	UHRF1 MBD2 ctr 23 (no result: NSD2 inh)
CO[C@@H](CN(C)S(=O)(=O)c1ccc(Cl)cc1)[C@@H](C)CN(Cc1ccccc1Cl)[C@@H](C)CO	none (no result: NSD2 inh, MBD2 inh, UHRF1 MBD2 ctr, LEDGF integ inh, TDP2 absorb)
CC(C(=O)OCC(=O)Nc1ccc2c(c1)OCO2)N1C(=O)c2ccccc2C1=O (centres undefined)	MBD2 inh 34 (no result: Casp6 inh)
O=C(c1cccc(S(=O)(=O)Nc2ccccc2Cl)c1)N1CCN(c2ccccc2O)CC1	UHRF1 MBD2 ctr 21
O=C(Cn1cnc2sc(-c3ccccc3)cc2c1=O)NCc1ccco1	UHRF1 MBD2 ctr 50 (no result: Casp6 inh)
CCC(=O)Nc1ccc2c(c1)C(=O)N(C)[C@@H]1CC[C@H](CC(=O)NC3Cc4ccccc4C3)O[C@@H]1CO2	none (no result: NSD2 inh, MBD2 inh, UHRF1 MBD2 ctr, LEDGF integ inh, TDP2 absorb)
CCCSc1nnc(NC(=O)CSc2sc3c(O)cc(=O)[nH]c3c2C#N)s1	Casp6 inh 45.2
Cc1ccc(C(=O)Nc2ccc(N3CCN(C(=O)c4ccco4)CC3)cc2)cc1	none
O=C(CSc1n[nH]c(=O)n1-c1ccccc1)Nc1ccccc1	none
O=C(CCN1C(=O)NC2(CCCC2)C1=O)Nc1cccc(S(=O)(=O)N2CCOCC2)c1	Casp6 inh 42.2
O=C(NCC(c1cccs1)N1CCOCC1)c1cn(-c2ccccc2)nc1-c1ccccc1 (centres undefined)	none
COc1ccc(NC(=O)c2ccc(-n3cccn3)nc2)c(OC)c1	none (no result: Casp6 inh)
CC(=O)c1ccc(OCc2cc([N+](=O)[O-])cc3c2OCOC3)cc1	UHRF1 MBD2 ctr 23
CCNC(=O)Nc1ccc2c(c1)C(=O)N(C)[C@H]1CC[C@@H](CC(=O)NCC3CCCCC3)O[C@H]1CO2	none (no result: NSD2 inh, MBD2 inh, UHRF1 MBD2 ctr, LEDGF integ inh, TDP2 absorb)
Cc1ccc2[nH]c3c(c2c1)CCCC3NCCO (centres undefined)	Casp6 inh 44
Cc1ccc(S(=O)(=O)NCC(=O)OCC(=O)Nc2ccc(C)c(S(=O)(=O)N3CCOCC3)c2)cc1	none
